Here are results for 64 molecules from ChEMBL document CHEMBL1125879, “Synthesis and antimalarial activity of 2-aziridinyl- and 2,3-bis(aziridinyl)-1,4-naphthoquinonyl sulfonate and acylate derivatives” (J Med Chem, 1991).

The nature of this assay: In vitro antimalarial activity against human malaria parasite, P falciparum (Vietnam Smith strain). Type of assay: functional, Plasmodium falciparum. In a few lines: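 P. falciparum in infected erythrocytes, semisynchronized cultures, initial parasitemia 1-3%, in RPMI 1640 with 25 mM HEPES, bicarbonate, 5% pooled calf serum; agents from 10^-2 M DMSO stocks at various concentrations, 48 h exposure with 1 μCi [3H]hypoxanthine per well throughout. Filter-harvested, scintillation counted. IC50 = 50% drop in incorporation vs drug-free controls, graphic extrapolation, mean of 2-4 observations.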

In general, IC50 refers to the point on the concentration scale where inhibition reaches its midpoint. A high value points to weaker potency in that assay. Molecule `CN(C)c1cccc2c(S(=O)(=O)Oc3cccc4c3C(=O)C=C(N3CC3)C4=O)cccc12` registered an IC50 of 0.29 µM.
The value for `CS(=O)(=O)Oc1cccc2c1C(=O)C(N1CC1)=C(N1CC1)C2=O` was 3.2 µM; that for `Cc1ccc(S(=O)(=O)Oc2cccc3c2C(=O)C(N2CC2)=C(N2CC2)C3=O)cc1` was 4.6 µM.
The molecule `Cc1ccc(S(=O)(=O)Oc2cccc3c2C(=O)C=C(N2CC2)C3=O)cc1` displayed a concentration for half-maximal inhibition (IC50) of 0.2 µM.
The value for `CC1(C)C2CCC1(CS(=O)(=O)Oc1cccc3c1C(=O)C(N1CC1)=C(N1CC1)C3=O)C(=O)C2` (centres undefined) was 6 µM; that for `O=C1C(N2CC2)=C(N2CC2)C(=O)c2c(O)cccc21` was 1.6 µM; that for `CN(C)c1cccc2c(S(=O)(=O)Oc3cccc4c3C(=O)C(N3CC3)=C(N3CC3)C4=O)cccc12` was 3 µM.
Take `O=C1C(N2CC2)=C(N2CC2)C(=O)c2c(OS(=O)(=O)Cc3ccccc3)cccc21`: inhibition was half-maximal at 2.4 µM (IC50).
As to `Cc1cc(C)c(S(=O)(=O)Oc2cccc3c2C(=O)C(N2CC2)=C(N2CC2)C3=O)c(C)c1`, the IC50 came out at 3.9 µM.
As to `CC1=C(N2CC2)C(=O)c2c(OS(=O)(=O)c3ccc(C(C)(C)C)cc3)cccc2C1=O`, half-maximal inhibition (IC50) was put at 3.6 µM.
The value for `O=C(Oc1cccc2c1C(=O)C=C(N1CC1)C2=O)c1ccccc1` was 0.45 µM; that for `CCc1ccc(S(=O)(=O)Oc2cccc3c2C(=O)C=C(N2CC2)C3=O)cc1` was 0.096 µM.
Take `O=C1C(N2CC2)=C(N2CC2)C(=O)c2c(OS(=O)(=O)c3ccc(Br)cc3)cccc21`: the IC50 was 3.7 µM.
On to `O=C1C(N2CC2)=CC(=O)c2c(OS(=O)(=O)c3ccc(I)cc3)cccc21`, for which the IC50 was 0.33 µM.
Turning to `CN(C)S(=O)(=O)Oc1cccc2c1C(=O)C=C(NCCCl)C2=O`, 2.2 µM corresponded to half-maximal inhibition (IC50).
`O=C1C(N2CC2)=CC(=O)c2c(OS(=O)(=O)/C=C/c3ccccc3)cccc21` registered an IC50 of 0.17 µM.
For `O=C(Oc1cccc2c1C(=O)C(N1CC1)=C(N1CC1)C2=O)c1cccs1`, half-maximal inhibition (IC50) required 2.6 µM.
Molecule `O=C1C(NCCCl)=CC(=O)c2c(OS(=O)(=O)Cc3ccccc3)cccc21` gave an IC50 of 6.5 µM.
On to `O=C(Oc1cccc2c1C(=O)C=C(N1CC1)C2=O)c1ccc(Cl)cc1`, for which the IC50 was 0.53 µM.
In turn, `CC1=C(N2CC2)C(=O)c2c(O)cccc2C1=O` registered an IC50 of 1.5 µM.
`O=C1C(N2CC2)=CC(=O)c2c(OS(=O)(=O)c3cccc4ccccc34)cccc21` came in with an IC50 of 0.13 µM.
Molecule `COc1ccc(C(=O)Oc2cccc3c2C(=O)C=C(N2CC2)C3=O)cc1` showed an IC50 of 0.54 µM.
As for `O=C1C(N2CC2)=C(N2CC2)C(=O)c2c(OS(=O)(=O)/C=C/c3ccccc3)cccc21`, inhibition was half-maximal at 5.8 µM (IC50).
`CCc1ccc(S(=O)(=O)Oc2cccc3c2C(=O)C(N2CC2)=C(N2CC2)C3=O)cc1` came in with a 50% inhibitory concentration (IC50) of 4 µM.
The molecule `CC(C)c1cc(C(C)C)c(S(=O)(=O)Oc2cccc3c2C(=O)C(N2CC2)=C(N2CC2)C3=O)c(C(C)C)c1` displayed a concentration for half-maximal inhibition (IC50) of 3 µM.
`O=C1C(N2CC2)=CC(=O)c2c(O)cccc21` had an IC50 of 0.088 µM.
Consider `O=C1C(N2CC2)=C(N2CC2)C(=O)c2c(OS(=O)(=O)c3ccccc3)cccc21`, for which the IC50 was found to be 5.8 µM.
In the case of `O=C1C(N2CC2)=C(N2CC2)C(=O)c2c(OS(=O)(=O)c3ccc(I)cc3)cccc21`, the IC50 worked out at 4.1 µM.
On to `O=C1C(N2CC2)=C(N2CC2)C(=O)c2c(OS(=O)(=O)c3ccc(Cl)cc3)cccc21`, for which it took 3.2 µM to reach half-maximal inhibition (IC50).
`O=C1C(N2CC2)=C(N2CC2)C(=O)c2c(OS(=O)(=O)c3cccc4ccccc34)cccc21` registered an IC50 of 3.4 µM.
For the molecule `O=C1C(N2CC2)=C(N2CC2)C(=O)c2c(OS(=O)(=O)CCCCl)cccc21`, half-maximal inhibition (IC50) was put at 3 µM.
As for `CCCCCCCCCCCCCCCCS(=O)(=O)Oc1cccc2c1C(=O)C(N1CC1)=C(N1CC1)C2=O`, the figure is 20 µM; as for `O=C1C(N2CC2)=C(N2CC2)C(=O)c2c(OS(=O)(=O)c3ccc([N+](=O)[O-])cc3)cccc21`, 7.6 µM; as for `O=C1C(N2CC2)=CC(=O)c2c(OS(=O)(=O)c3cccc4cccnc34)cccc21`, 0.43 µM.
Molecule `O=C1C(N2CC2)=CC(=O)c2c(OS(=O)(=O)c3cccs3)cccc21` returned an IC50 of 0.47 µM.
For `C/N=C1\C=C(O)c2c(O)cccc2C1=O`, half-maximal inhibition (IC50) was put at 3.7 µM.
`COc1ccc(C(=O)Oc2cccc3c2C(=O)C(N2CC2)=C(N2CC2)C3=O)cc1` came in with an IC50 of 3.7 µM.
`O=C(Oc1cccc2c1C(=O)C(N1CC1)=C(N1CC1)C2=O)c1ccccc1` showed an IC50 of 2.6 µM.
As for `O=C(Oc1cccc2c1C(=O)C(N1CC1)=C(N1CC1)C2=O)c1ccc(F)cc1`, the figure is 4.4 µM; as for `Cc1ccc(C(=O)Oc2cccc3c2C(=O)C=C(N2CC2)C3=O)cc1`, 0.62 µM; as for `O=C1/C(=N/CCCl)C=C(O)c2c(O)cccc21`, 4.3 µM.
`COc1ccc(S(=O)(=O)Oc2cccc3c2C(=O)C=C(N2CC2)C3=O)cc1` had a concentration for half-maximal inhibition (IC50) of 0.16 µM.
As to `Cc1ccc(C(=O)Oc2cccc3c2C(=O)C(N2CC2)=C(N2CC2)C3=O)cc1`, the IC50 stood at 4.4 µM.
`O=C(Oc1cccc2c1C(=O)C=C(N1CC1)C2=O)c1ccc(F)cc1`: inhibition was half-maximal at 0.49 µM (IC50).
`O=C(Oc1cccc2c1C(=O)C=C(N1CC1)C2=O)c1ccco1`: the IC50 was found to be 0.49 µM.
As for `COc1cc(C(=O)Oc2cccc3c2C(=O)C=C(N2CC2)C3=O)cc(OC)c1OC`, the figure is 0.16 µM; as for `CN(C)c1cccc2c(S(=O)(=O)Oc3cccc4c3C(=O)C=C(NCCCl)C4=O)cccc12`, 2.9 µM.
Regarding `O=C(Oc1cccc2c1C(=O)C(N1CC1)=C(N1CC1)C2=O)c1cc(Cl)sc1Cl`, it took 3.9 µM to reach half-maximal inhibition (IC50).
Molecule `CC(C)(C)c1ccc(S(=O)(=O)Oc2cccc3c2C(=O)C=C(N2CC2)C3=O)cc1` showed an IC50 of 0.024 µM.
Molecule `O=C1C(N2CC2)=CC(=O)c2c(OS(=O)(=O)c3ccc(F)cc3)cccc21` registered an IC50 of 0.14 µM.
The value for `O=C(Oc1cccc2c1C(=O)C(N1CC1)=C(N1CC1)C2=O)c1ccco1` was 4.6 µM.
In turn, `O=C1C(N2CC2)=C(N2CC2)C(=O)c2c(OS(=O)(=O)c3ccc([N+](=O)[O-])c([N+](=O)[O-])c3)cccc21` registered an IC50 of 2.4 µM.
The molecule `O=C1C(N2CC2)=CC(=O)c2c(OS(=O)(=O)c3ccccc3)cccc21` returned an IC50 of 0.23 µM.
Take `CC(C)c1cc(C(C)C)c(S(=O)(=O)Oc2cccc3c2C(=O)C=C(N2CC2)C3=O)c(C(C)C)c1`: the IC50 was 0.28 µM.
Molecule `CN(C)C1=CC(=O)c2c(O)cccc2C1=O` displayed an IC50 of 1.6 µM.
With `O=C1C(N2CC2)=C(N2CC2)C(=O)c2c(OC(=O)C34CC5CC(CC(C5)C3)C4)cccc21`, the IC50 is 5.4 µM.
Consider `O=C(Oc1cccc2c1C(=O)C(N1CC1)=C(N1CC1)C2=O)c1ccc(Cl)cc1`, for which half-maximal inhibition (IC50) was put at 1.7 µM.
As for `O=C(Oc1cccc2c1C(=O)C=C(N1CC1)C2=O)c1cccs1`, the figure is 0.47 µM; as for `CS(=O)(=O)Oc1cccc2c1C(=O)C=C(NCCCl)C2=O`, 8.5 µM; as for `COc1cc(C(=O)Oc2cccc3c2C(=O)C(N2CC2)=C(N2CC2)C3=O)cc(OC)c1OC`, 3.4 µM.
`O=C1C=CC(=O)c2c(O)cccc21` [JUGLONE] yielded an IC50 of 3.7 µM.
For the molecule `O=C1C=C(O)C(=O)c2ccccc21` [LAWSONE], the IC50 was 100 µM.
For the molecule `CC1=CC(=O)c2ccccc2C1=O` [MENADIONE], the IC50 was 3.4 µM.
`CC1=CC(=O)c2c(O)cccc2C1=O` [PLUMBAGIN] showed an IC50 of 2.4 µM.
